Source: ChEMBL document CHEMBL1145814, “Antiretroviral activity of semisynthetic derivatives of glycopeptide antibiotics” (J Med Chem, 2003)
In brackets after ≈: the same amount, converted by molar mass. Several values for one entry are separate records, joined by “and”; a condition that tells them apart may be missing. Identical values can stand only once.

Experiments:
[1] = organism: Mus musculus; assay: Minimal inhibitory concentration required to cause a microscopic detectable alteration of C3H/3T3 embryo murine fibroblast cell morphology; assay type: functional
How it was run: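 Uninfected C3H/3T3 murine embryo fibroblast cultures were exposed to test compound and checked microscopically for changes in cell morphology. The MIC is the concentration causing a microscopically detectable alteration of morphology.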

[2] = organism: Mus musculus; assay: Effective concentration of compound required to protect C3H/3T3 embryo murine fibroblasts against the MSV induced transformation; assay type: functional, organism-based
How it was run: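 Monolayer murine embryo fibroblast C3H/3T3 cultures were infected with Moloney murine sarcoma virus at 75 focus-forming units and cultured with test compound. Transformation was examined microscopically on day 6 postinfection. EC50 is the concentration protecting cells against MSV-induced transformation by 50%.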

[3] = system: Human immunodeficiency virus 1; assay: Effective concentration of compound required to protect human T-lymphocytic cells against the cytopathogenicity of HIV-1; assay type: functional, organism-based
[4] = system: CCRF-CEM; assay: Inhibitory concentration against proliferation of human T-lymphocytic (CEM) cells; assay type: functional, cell-based
How it was run: (§1)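 (5–7.5) × 10^4 cells per well were incubated with test compound at 37 °C in a humidified CO2 atmosphere. L1210 murine leukemia cells grew for 48 h, and CEM and Molt4/clone 8 human lymphocytes grew for 72 h. Cells were then counted with a Coulter counter. IC50 is the concentration inhibiting proliferation by 50%.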

[5] = system: MOLT-4; assay: Inhibitory concentration of compound against proliferation of human T-lymphocytic cells MOLT-4/C8 was determined; assay type: functional, cell-based; how it was run: as §1
[6] = system: Human immunodeficiency virus 2; assay: Concentration required to protect human T-lymphocytic cells against the cytopathogenicity of HIV-2; assay type: functional, organism-based
[7] = system: L1210; assay: Inhibitory concentration of compound against proliferation of murine lukemia cells L1210 was determined; assay type: functional, cell-based; details: Mus musculus; how it was run: as §1

Structure (SMILES) | EC50 [3] | IC50 ([4]; Homo sapiens, CCRF-CEM) [µM] | IC50 ([4]; ccrf-cem) [µM] | IC50 [5] [µM] | EC50 [6] | IC50 [7] [µM] | EC50 ([3]; Human immunodeficiency virus 1) [µM] | EC50 ([6]; Human immunodeficiency virus 2) [µM] | MIC [1] [µM] | EC50 ([2]; Mus musculus, C3H/3T3) [µM] | EC50 [2] [µM]
CCCCc1ccc(CN2CCN(Cc3c(O)cc4c(c3O)-c3cc(ccc3O)C3NC(=O)C5NC(=O)C6NC(=O)C(Cc7ccc(c(Cl)c7)Oc7cc5cc(c7O)Oc5ccc(cc5Cl)C(O)C(NC3=O)C(=O)N[C@H]4C(=O)NC)NC(=O)C(N)c3ccc(O)c(c3)Oc3cc(O)cc6c3)CC2)cc1 (some centres not stated) | 1.7 µM and 3.5 µM | > 500 | > 250 | > 500 | 3 µM and 6.3 µM | 61 | – | – | > 20 | 3.6 | –
COC(=O)[C@H]1NC(=O)C2NC(=O)C(NC(=O)[C@@H]3NC(=O)[C@H]4NC(=O)[C@H](NC(=O)[C@H](N)c5ccc(O)c(c5)Oc5cc4cc(O)c5C)[C@H](O)c4ccc(cc4)Oc4cc3cc(c4OC3OC(CO[C@H]4O[C@H](C)[C@@H](O)[C@@H](O)[C@@H]4O)C(O)C(O)C3OC3OC(CO)C(O)C(O)C3OC3OCC(O)C(O)C3O)Oc3ccc(cc3)[C@H]2O[C@@H]2C[C@@H](N)[C@@H](O)[C@@H](C)O2)c2ccc(O)c(c2)-c2c(O[C@@H]3O[C@H](CO)[C@@H](O)[C@@H](O)[C@@H]3O)cc(O)cc21 (some centres not stated) | – | > 500 | – | > 500 | – | > 500 | > 250 | > 250 | > 100 | > 100 | –
CN[C@@H](CC(C)C)C(=O)NC1C(=O)N[C@@H](CC(N)=O)C(=O)NC2C(=O)NC3C(=O)NC(C(=O)N[C@@H](C(=O)O)c4cc(O)cc(O)c4-c4cc3ccc4O)C(O)c3ccc(cc3)Oc3cc2cc(c3O)Oc2ccc(cc2Cl)C1O (some centres not stated) | – | > 500 | – | > 500 | – | > 500 | 50 | > 250 | > 100 | > 100 | –
CNC1C(=O)NC2Cc3ccc(cc3)Oc3cc4cc(c3O)Oc3ccc(cc3Cl)C(O)C3NC(=O)C(NC(=O)C4NC(=O)C(NC2=O)c2cc(cc(O)c2Cl)Oc2cc1ccc2O)c1ccc(O)c(c1)-c1c(O)cc(O)cc1[C@H](C(=O)O)NC3=O (some centres not stated) | – | > 500 | – | > 500 | – | > 500 | 40 | > 50 | > 100 | 82 | –
CN(C)CCCNC(=O)[C@@H]1NC(=O)C2NC(=O)C(NC(=O)C3NC(=O)C4NC(=O)C(Cc5ccc(c(Cl)c5)Oc5cc3cc(c5O)Oc3ccc(cc3Cl)C2O)NC(=O)C(N)c2ccc(O)c(c2)Oc2cc(O)cc4c2)c2ccc(O)c(c2)-c2c1cc(O)c(CNC1C3CC4CC(C3)CC1C4)c2O (some centres not stated) | 4 µM | > 500 | > 250 | > 500 | 8 µM and 22 µM | > 500 | 2.5 | – | 20 (≈ 28.9 µg/mL) | 12 | –
CNC(CC(C)C)C(=O)NC1C(=O)NC(CC(N)=O)C(=O)NC2C(=O)NC3C(=O)NC(C(=O)N[C@@H](C(=O)O)c4cc(O)c(CN5CCN(Cc6ccc(-c7ccccc7)cc6)CC5)c(O)c4-c4cc3ccc4O)C(O)c3ccc(cc3)Oc3cc2cc(c3O)Oc2ccc(cc2Cl)C1O (some centres not stated) | – | > 500 | – | > 500 | – | 250 | 5.5 | 12 | > 100 | 13 | –
NC1C(=O)NC2Cc3ccc(c(Cl)c3)Oc3cc4cc(c3O)Oc3ccc(cc3Cl)C(O)C3NC(=O)C(NC(=O)C4NC(=O)C(NC2=O)c2cc(O)cc(c2)Oc2cc1ccc2O)c1ccc(O)c(c1)-c1c(O)cc(O)cc1[C@H](C(=O)O)NC3=O (some centres not stated) | – | > 500 | – | > 500 | – | > 500 | 17 | 20 | > 100 | 25 | –
CN[C@H](CC(C)C)C(=O)N[C@H]1C(=O)N[C@@H](CC(N)=O)C(=O)N[C@H]2C(=O)N[C@H]3C(=O)N[C@H](C(=O)N[C@H](C(=O)O)c4cc(O)cc(O)c4-c4cc3ccc4O)[C@H](O[C@H]3C[C@](C)(N)[C@@H](O)[C@H](C)O3)c3ccc(cc3)Oc3cc2cc(c3O[C@@H]2O[C@H](CO)[C@@H](O)[C@H](O)[C@H]2O[C@H]2C[C@](C)(N)[C@@H](O)[C@H](C)O2)Oc2ccc(cc2Cl)[C@H]1O | – | > 500 | – | > 500 | – | > 500 | > 250 | > 250 | > 100 | > 100 | –
CCCCc1ccc(CN2CCN(Cc3c(O)cc4c(c3O)-c3cc(ccc3O)C3NC(=O)C5NC(=O)C6NC(=O)C(Cc7ccc(c(Cl)c7)Oc7cc5cc(c7O)Oc5ccc(cc5Cl)C(O)C(NC3=O)C(=O)N[C@H]4C(=O)NCCCN(C)C)NC(=O)C(N)c3ccc(O)c(c3)Oc3cc(O)cc6c3)CC2)cc1 (some centres not stated) | 4 µM | > 500 | > 250 | 108 | 5 µM and 13 µM | 29 | 3 | – | 20 (≈ 30.5 µg/mL) | 2.4 | 3.5
NC1C(=O)NC2Cc3ccc(c(Cl)c3)Oc3cc4cc(c3O)Oc3ccc(cc3Cl)C(O)C3NC(=O)C(NC(=O)C4NC(=O)C(NC2=O)c2cc(O)cc(c2)Oc2cc1ccc2O)c1ccc(O)c(c1)-c1c(cc(O)c(CNC2C4CC5CC(C4)CC2C5)c1O)[C@H](C(=O)NC1C2CC4CC(C2)CC1C4)NC3=O (some centres not stated) | – | > 250 | – | > 250 | – | 202 | 2.5 | 3.5 | > 20 | 2 | –
COC(=O)[C@@H]1NC(=O)C2NC(=O)C(NC(=O)C(N)c3cc(Oc4ccc(CC(NC(=O)OCc5ccccc5)C(=O)O)cc4Cl)c(O)c(c3)Oc3ccc(cc3Cl)C2O)c2ccc(O)c(c2)-c2c1cc(O)c(CNC1C3CC4CC(C3)CC1C4)c2O (some centres not stated) | – | > 250 | – | > 250 | – | 181 | 17 | 37 | > 100 | 39 | –

More lines, main results first:

EC50 [3] | IC50 ([4]; Homo sapiens, CCRF-CEM) [µM] | IC50 ([4]; ccrf-cem) [µM] | IC50 [5] [µM] | EC50 [6] | IC50 [7] [µM] | EC50 ([3]; Human immunodeficiency virus 1) [µM] | EC50 ([6]; Human immunodeficiency virus 2) [µM] | Structure (SMILES) | MIC [1] [µM] | EC50 ([2]; Mus musculus, C3H/3T3) [µM] | EC50 [2] [µM]
– | 30 | – | > 10 | – | 30 | > 10 | > 10 | CCCCCCCCCCNC(=O)[C@H]1NC(=O)[C@H]2NC(=O)[C@H](NC(=O)[C@@H]3NC(=O)[C@H](CC(N)=O)NC(=O)[C@H](NC(=O)[C@@H](CC(C)C)NC)[C@H](O)c4ccc(c(Cl)c4)Oc4cc3cc(c4O[C@@H]3O[C@H](CO)[C@@H](O)[C@H](O)[C@H]3O[C@H]3C[C@](C)(N)C(O)[C@H](C)O3)Oc3ccc(cc3Cl)[C@H]2O)c2ccc(O)c(c2)-c2c(O)cc(O)cc21 (some centres not stated) | 20 (≈ 31.8 µg/mL) | > 4 | –
– | 242 | – | > 250 | – | 73 | 13 | 17 | NC1Cc2ccc(c(Cl)c2)Oc2cc3cc(c2O)Oc2ccc(cc2Cl)C(O)C2NC(=O)C(NC(=O)C3NC(=O)C(c3cc(O)cc(Oc4cc(C5NC(=S)N(c6ccccc6)C5=O)ccc4O)c3)NC1=O)c1ccc(O)c(c1)-c1c(cc(O)c(CNC3C4CC5CC(C4)CC3C5)c1O)[C@H](C(=O)O)NC2=O (some centres not stated) | > 100 | 2.9 | –
– | > 250 | – | > 250 | – | 212 | 5 | 17 | CNC(=O)[C@@H]1NC(=O)C2NC(=O)C(NC(=O)C3NC(=O)C4NC(=O)C(Cc5ccc(c(Cl)c5)Oc5cc3cc(c5O)Oc3ccc(cc3Cl)C2O)NC(=O)C(N)c2ccc(O)c(c2)Oc2cc(O)cc4c2)c2ccc(O)c(c2)-c2c1cc(O)c(CNC1C3CC4CC(C3)CC1C4)c2O (some centres not stated) | > 20 | 9.5 | –
– | 8.6 | – | 7.7 | – | 15 | > 10 | > 10 | CN[C@H](CC(C)C)C(=O)N[C@H]1C(=O)N[C@@H](CC(N)=O)C(=O)N[C@H]2C(=O)N[C@H]3C(=O)N[C@H](C(=O)N[C@H](C(=O)NCc4ccc(-c5ccc(Cl)cc5)cc4)c4cc(O)cc(O)c4-c4cc3ccc4O)[C@H](O[C@H]3C[C@](C)(N)[C@@H](O)[C@H](C)O3)c3ccc(cc3)Oc3cc2cc(c3O[C@@H]2O[C@H](CO)[C@@H](O)[C@H](O)[C@H]2O[C@H]2C[C@](C)(N)[C@@H](O)[C@H](C)O2)Oc2ccc(cc2Cl)[C@H]1O | 4 (≈ 7.03 µg/mL) | > 0.8 | –
– | > 250 | – | 66 | – | 36 | 12 | > 50 | CCCCc1ccc(CNC2C(Oc3c4cc5cc3Oc3ccc(cc3Cl)C(O)C3NC(=O)C(NC(=O)C5NC(=O)C5NC(=O)C(Cc6ccc(cc6)O4)NC(=O)C(NC)c4ccc(O)c(c4)Oc4cc(O)c(Cl)c5c4)c4ccc(O)c(c4)-c4c(O)cc(O)cc4[C@H](C(=O)NCCCN(C)C)NC3=O)OC(C(=O)NCCCN(C)C)C(O)C2O)cc1 (some centres not stated) | > 100 | > 20 | –
– | 402 | – | 225 | – | 500 | 6.5 | 12 | NCCCCCCCCCCNC(=O)[C@@H]1NC(=O)C2NC(=O)C(NC(=O)C3NC(=O)C4NC(=O)C(Cc5ccc(c(Cl)c5)Oc5cc3cc(c5O)Oc3ccc(cc3Cl)C2O)NC(=O)C(N)c2ccc(O)c(c2)Oc2cc(O)cc4c2)c2ccc(O)c(c2)-c2c(O)cc(O)cc21 (some centres not stated) | 20 (≈ 27.1 µg/mL) | > 4 | –
– | > 100 | – | > 100 | – | 70 | 6 | 12 | CCCCc1ccc(CNCc2c(O)cc3c(c2O)-c2cc(ccc2O)C2NC(=O)C4NC(=O)C5NC(=O)C(Cc6ccc(c(Cl)c6)Oc6cc4cc(c6O)Oc4ccc(cc4Cl)C(O)C(NC2=O)C(=O)N[C@H]3C(=O)NC)NC(=O)C(NC(=O)OC(C)(C)C)c2ccc(O)c(c2)Oc2cc(O)cc5c2)cc1 (some centres not stated) | 20 (≈ 29.7 µg/mL) | > 4 | –
